Assay results reported in the EternaBench riboswitch data.

System: MS2 coat protein
Experiment: apparent Kd, MS2 coat protein; higher = weaker binding; RNA-MaP array; FMN 200 µM where present
Summary of the method: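 The apparent Kd comes from binding curves fitted cluster by cluster, filtered, and summarised as a median. Those curves followed SNAP-549-labelled MS2 coat protein from 0.7 or 1.5 nM, doubling to 3 µM, on Illumina sequencing-chip clusters where stalled E. coli RNA polymerase had transcribed the designs, without and then with constant ligand. The buffer was 100 mM Tris-HCl pH 7.5, 80 mM KCl, 4 mM MgCl2, BSA, DTT, yeast tRNA and Tween-20, and green signal was normalised to red-channel RNA signal and control-cluster median Fmax.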

[1] = designed as: ON switch for flavin mononucleotide, no ligand
[2] = ligand present: flavin mononucleotide, designed as: ON switch for flavin mononucleotide
[3] = designed as: OFF switch for flavin mononucleotide, no ligand
[4] = ligand present: flavin mononucleotide, designed as: OFF switch for flavin mononucleotide

| Sequence | apparent Kd [1] | apparent Kd [2] | apparent Kd [3] | apparent Kd [4] |
| --- | --- | --- | --- | --- |
| UGUUGUAAUACAGGAUAUAUAUUAUUUUUAUUUAUAGAAGGGUAAUCACAUGAGGAUCACCCAUGUAUAUACGAGGAAGAAGAG | 209 nM | 251 nM | – | – |
| GGUCGUCACAUUAACAUGAGGAUCACCCAUGUCUCUUGACAUGAGGAUAUGGAUCCUAAUUGGAUCCAGAAGGCAUGGACGACC | 1030 nM | 96.5 nM | – | – |
| AGGUGGUGUGGAAAGGAUAUACGGUUGAGGACAUGAGGAUCACCCAUGUGGUAGAGGACGUGAGUGUAGAAGGUUCGGGAUUGGU | 74.9 nM | 52.1 nM | – | – |
| CCCAACGUAACGCCACGUUGAGAGCAGGAUAUUCCGCCGUGAUCUACAUGAGGAUCACCCAUGUGGAAGAAGGGCUACACAAAA | – | – | 16.3 nM | 146 nM |
| CGCAUGCGUAGUAUUAGUUGCUGACAGGAUAUGACAUGAGGAUCACCCAUGUUUAUUAAGAAGAUUCAGAAGGGUCACGUUGCG | – | – | 6.87 nM | 5.8 nM |
| AAAUGCCUGUCGAUGCUCGACAUGAGGAUCACCCAUGUAUAGCAGGAUAUGCAGAACUGACUCGUGCAGAAGGGCUAUACCUAC | – | – | 17.8 nM | 37.4 nM |
| UUAAAUCGAAACAUGAGGAUCACCCAUGUGUUGUAAUUAACAUAGGAUAUGUAAAUACUUUUUUAAUAGAAGGAUGAUAAUACU | 17 nM | 12.9 nM | – | – |
| GAAGCACGCAUUAACAUGAGGAUCACCCAUGUGAAAACACGUGAGGAUAUGGAUCUGAAGAAGAUCCAGAAGGCACCGUGCUAA | 5.44 nM | 4.78 nM | – | – |
| AGUGUCGGCACAGGAUAUGAGAUGCCGGCAGACAUGAGGAUCACCCAUGUAAGCGAACCGGGCAGUCAGAAGGGUGAUCGACGA | 161 nM | 29.7 nM | – | – |
| CGCGCGGUGUAGAAGGGUGACAUGAGGAUCACCCAUGUGCGGAGGCGCCCAUUGACGCCUCCGCCACAGGAUAUACACCACGCC | 46.8 nM | 66.9 nM | – | – |
| UUUGUAUAGCAAGGAUAUGUUUAAUUAUAGUUGCCUCAUACAUGAGGAUCACCCAUGUUUUACUUACAGAAGGUGCAAUGAUUU | – | – | 316 nM | 317 nM |
| GCAACGCCUGACAUGAGGAUCACCCAUGUUAGAUUGUUAUGUCAGGAUAUUGUCGCUAAAGGUGAUGAGAAGGGAUAUGUUGCU | 1180 nM | 71 nM | – | – |
| GUCAGCUCGUGAGGAUAUACAACACUGCUUCGGCAGUGUAUUAAGAUCACAUGAGGAUCACCCAUGUAGAAGGCACGAGCUGCU | – | – | 12.9 nM | 276 nM |
| CUUGUGUAAGGAUAUCGAGUAGAACGCUCGAGUUCUGAGCUCGAGAAGGUACAUGAGGAUCACCCAUGUUAAAA | – | – | 40.1 nM | 66.2 nM |
| GUGAUCCCGGUUAGGAUAUUAGUGAUGUACACCUCUGAGAAGGGACAUGAGGAUCACCCAUGUCGCCUUGAAAC | – | – | 17.7 nM | 22.6 nM |
| AUUUUAACAUAGGAUAUCGAAUUUAUUAUUUAACGAGAAGGAUGAACAUGAGGAUCACCCAUGUGGUAUCAUGG | – | – | 217 nM | 93.6 nM |
| UUUUAACAUGAGGAUCACCCAUGUGAGGAUAUCGAAAUUUAUAUUAAUAUUAAUAAUUCGAGAAGGCACAUUUU | – | – | 142 nM | 137 nM |
| UUAUACGCUGAGGAUAUCAUCACUGAGAGGUGAUGAGAAGGCGGUACAUGAGGAUCACCCAUGUCUAUGGGCAG | – | – | 291 nM | 418 nM |
| AGCAUGUAAGGAUAUGUAACGCGGCGUUCAUUCGUCGUCCCACAGAAGGUACAUGAGGAUCACCCAUGUGCUCC | – | – | 42 nM | 77.7 nM |
| UGAGGACAUGAGGAUCACCCAUGUAAGGAUAUGCGGAGAGUUUGGAGAGGUUGAGGAGGCAGAAGGUACGGGAU | – | – | 155 nM | 79.1 nM |
| AAAUAAAGCAGUGUAUUAAGAUCACAUGAGGAUCACCCAUGUAGAAGGCUCGAGCAAAAUGCUCGAGAGGAUAUACAACACUGC | – | – | 10.2 nM | 195 nM |
| CAGUACUGAGGAUAUACAUGAGGAUCACCCAUGUGAACCAGCUAGGAAACUAGCAAAGGUAGAAGGCAGUACUG | – | – | 21.3 nM | 259 nM |
| CUAUGACGAAUAGGAUAUUCGAUCAAAAGGAUAGAAGAAGGGUUACAUGAGGAUCACCCAUGUAUGCACAUGAGGAUCCCUUAG | – | – | 193 nM | 219 nM |
| GGGCUGUCAGGAUAUACAUGAGGAUCACCCAUGUCGAGCUGUGAUAGGGCAAGAGUAGGUAGAAGGGACGAGAG | – | – | 34.7 nM | 36.1 nM |
| UUAAAUCAUGUAGGAUAUGCAUGGCGAAGCUACGCAGAAGGACAUGAGGAUCACCCAUGUUAAAGCGACCGAGUUCGGUUGCAA | – | – | 124 nM | 214 nM |
| GGACAUGUACAGAAGGGCAAUUUAUUUAUUGAUUAUUUAGUUCUGUUUUGCAGGAUAUGUAAAACAUGAGGAUCACCCAUGUCC | 188 nM | 105 nM | – | – |
| UUGGACGUCGUAGGAUAUGUAGGAUAUUCCUACAUGAGGAUCACCCAUGUUGACAUGGAAGAAGGACAGAAGGACGGUGUCCAU | 241 nM | 4.54 nM | – | – |
| GUACAGAGGGAGAAGGGCUAGGAGGUCCAGCUUAUGUGUGUUGCAACAUGAGGAUCACCCAUGUAGCAGGAUAUCCCUCGUACA | – | – | 40.2 nM | 257 nM |

| Sequence | apparent Kd [1] | apparent Kd [2] | apparent Kd [3] | apparent Kd [4] |
| --- | --- | --- | --- | --- |
| CCCUCACAUGAGGAUCACCCAUGUCAGGAUAUCUCACAUCAGCCUUAGGCCGAUGUCUAGAGAAGGGACGUAUC | – | – | 22.7 nM | 30.3 nM |
| AAAGAAAGGUCAGGAUAUCCGUUAGUCGCGCAAGGAGAAGGGACCUCAUGGGUGCUGACACAUGAGGAUCACCCAUGUAAAAUA | – | – | 65.5 nM | 23.1 nM |
| GUUUUUCCUCAUGUACAUGAGGAACAUGAGGAUCACCCAUGUAGAAGGAUUUCCCUUAAAUUAAAAUAGGAUAUACAUAUAUUU | – | – | 88.6 nM | 58.9 nM |
| AGUUAAUAUCGAGGAUAUCCUCUGAAACAUGAGGAUCACCCAUGUAGAAUGGGAGAAGGCGAUAUUAACAGCAUGUUACAUGCA | 111 nM | 48.6 nM | – | – |
| GCUGCAUAGGCAGGAUAUGCAAACAUGAGAUGAAAAUACAUCUCAUGUACAUGAGGAUCACCCAUGUAGAAGGGCCUGUGCAGU | – | – | 14.9 nM | 15.5 nM |
| UUUUAGUCAGGAUAUACAUGAGGAUCACCCAUGUAAAAUUUUAAUUUAAUUUUAAGGUGUAGAAGGGACAUUAA | – | – | 27.6 nM | 29.4 nM |
| GACAUGAGGAUCACCCAUGUCCCUCCAGAAGGCUGGCGCGCGAAACCGAUCUCGGUUCCGGGCACAGAGGAUAUGGGCGGUUGG | 198 nM | 26.1 nM | – | – |
| UAUAUAUAGGCAGGAUAUACAUGUAUAUAUAAUAUAUUAUAUAAUAUUACAUGAGGAUCACCCAUGUAGAAGGGCCAUAAUAUA | – | – | 48.3 nM | 66.9 nM |
| AAUUUAAUACAUGAGGAUCACCCAUGUAAUACUAGUAAGAUCUAGGAUAUCAGCUCGUUUAGAGCUGAGAAGGAGAUCACAUGU | 86.3 nM | 26 nM | – | – |
| GGGCUCCCGCAGAAGGUGACAAAGUGUUCAUGUCAAGGAUAUGUGGUUCACAUGAGGAUCACCCAUGUAGGGCCCGUUAGGAAC | 97.3 nM | 23.9 nM | – | – |
| GAUUAUAAGUAAGGAUAUGUAUAUGAAACAUAUACAGAAGGUACAUGAGGAUCACCCAUGUUCUUGCAGCGUGAAUAUGUAAUC | – | – | 19.1 nM | 28.5 nM |
| GAACUGAAGCAUGGCUUUAGUCGUACAUGAGGAUCACCCAUGUAGGAUAUGGUAGGCAUAGCUUACUAGAAGGAUAGAGUGAUC | – | – | 187 nM | 63.4 nM |
| GAUCUGAUAGGAUAUACAUGAGGAUCACCCAUGUGCGAGCUAGCGAAAGCUAGCUCAGGUAGAAGGGUCAGAUC | – | – | 12 nM | 15.5 nM |
| GACAUGGUCCAGAAGGGCUAUCUAUUUAAGUACGAUUUAGAACAGCAUAGCAGGAUAUGGCUAACAUGAGGAUCACCCAUGUUC | 20.5 nM | 9.26 nM | – | – |
| CGUACACAUGAGGAUCACCCAUGUCAGAUUUGGUCAGGAUAUGGGCGGCAUCCGCUAUUGCCAGAAGGGACUGUUG | 83.1 nM | 160 nM | – | – |
| UGGUACAUCAUAGGAUAUCGUGUGUAAACAUGAGGAUCACCCAUGUCAUCCGAGAGUAUGUCGACCGAGAAGGGUGAUGUACCU | 45.4 nM | 72.7 nM | – | – |
| UGUGUUGCGCAGGAUAUGCUGGACAUGAGAGCUGCAGAAGGGCGAACAUGAGGAUCACCCAUGUUUUCCUCGGC | – | – | 14.1 nM | 14.6 nM |
| UAGGAGUACGUAGGAUAUGUAGGAUAUUCCUACAUGAGGAUCACCCAUGUAUGCAUGGAAGAAGGACAGAAGGACGUGCUCCUU | 200 nM | 13.2 nM | – | – |
| UGUCGGAGCAGAGGAUAUUACAUGAGGAUCACCCAUGUAUGAACCAAUAGCUGGAAACAGCAAUGUAAGAAGGCGGCUCCGACA | – | – | 5.18 nM | 9.07 nM |
| GGCGAGUGAGGAUAUCUGAUGUCUAACUUCGGUUAGACAUCAGAGAAGGCACAUGAGGAUCACCCAUGUCCGCC | – | – | 19.3 nM | 17.1 nM |
| GAUAGGACAGAGAAGGUACGUGCUAGAGAUACUAGCAAAAUUUCCUCACAUGAGGAUCACCCAUGUAAGGAUAUCUGUCCUAUC | – | – | 4.44 nM | 4.8 nM |
| UGGUACAUGGGAGGAUAUGGGUUGAUAACAUGAGGAUCACCCAUGUUAAAUAUCCCGAGAGGGAACUAGAAGGCCCAUGUACCU | 643 nM | 46 nM | – | – |
| CACGGCGCAUGAGGAUAUCAGGGCGACCUUUCGACAUGAGGAUCACCCAUGUAAUCUACUCGGCGUGAGAAGGCAUGACAGCCA | 286 nM | 136 nM | – | – |
| GGAUCGAGUGUGAGGAUAUGCUGGUCCUUGGAUCAGCAGAAGGCACAUGAGGAUCACCCAUGUCCAAACGGUCC | – | – | 266 nM | 388 nM |
| UAGUAUUAACGAGGAUAUAAUAUGUUCAAUUUUUUAUAUUGUUUACAUGAGGAUCACCCAUGUUAUUAGAAGGCGUAUGGGAUU | 67.2 nM | 58.8 nM | – | – |
| GUGUACAGAGGAUAUACAAGAGGAGUUACGAAAGUAACUUCACAUGAGGAUCACCCAUGUAGAAGGCUGUACAC | – | – | 24.6 nM | 39.5 nM |
| UUUAUAAAUUAGAAGGCGGGAUGAAUUACAAUAGACAUGAGGAUCACCCAUGUGUAUUCAUGUCUUGAGGAUAUAGUCAUAUAU | 271 nM | 110 nM | – | – |
